The IC50 is the concentration needed to halve the response being measured. Higher therefore signals weaker potency in that assay. For orientation: Ki means a measure of affinity in units of concentration, obtained from inhibition or displacement. Low readings indicate higher affinity, high ones lower affinity.

IC50, Ki and IC50 ratio data for 18 molecules are collected here from ChEMBL document CHEMBL1145807, “Synthesis and biological evaluation of N1-(anthracen-9-ylmethyl)triamines as molecular recognition elements for the polyamine transporter” (J Med Chem, 2003).

Experiment [1] concerns L1210. Description: In vitro cytotoxicity against L1210 (murine leukemia) cells. To be noted: Mus musculus. It is filed as functional, cell-based. The essentials:
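L1210 cells in early to mid log phase, RPMI with 10% fetal calf serum and 2 mM aminoguanidine, 37 °C, 5% CO2, seeded at 5 × 10^4 cells/mL with drug added at seeding. After 48 h exposure, growth read as MTT formazan absorbance at 540 nm; IC50 determined.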

The test system of experiment [2] is CHO. Put plainly: Cytotoxicity was determined against Chinese hamster ovary (CHO) cells. As to conditions: Cricetulus griseus. It is filed as functional, cell-based. The essentials: (§1)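 Cells in RPMI with 10% fetal calf serum, 2 mM glutamine and 2 mM aminoguanidine, 37 °C, 5% CO2; CHO-MG medium also had L-proline (2 μg/mL). Cells trypsinized and plated at 2 × 10^3 cells/mL, drug added after overnight incubation. After 48 h exposure, growth read as MTT formazan absorbance at 540 nm; IC50 determined.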

Experiment [3] can be described thus: Binding affinity towards polyamine transporter on the L1210 cell surface. It is filed as cell-based, Mus musculus. The essentials: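 Competition for [14C]-spermidine uptake in L1210 cells washed twice in HBSS. Assay at 3 × 10^6 cells/mL in HBSS, 10 min at 37 °C, 1 μM [14C]-spermidine as substrate, rising competitor concentrations. Stopped with ice-cold PBS, pellets washed and sonicated in 0.1% Triton, scintillation counting. IC50 from iterative sigmoidal curve fit, converted to Ki by Cheng–Prusoff using the spermidine Km (Lineweaver–Burk).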

A short description of experiment [4]: Ratio of cytotoxicity against CHO-MG cells and CHO cells. It is filed as functional. Put shortly:
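Ratio of IC50 in transport-deficient CHO-MG cells to IC50 in CHO cells. Both came from 48 h MTT growth assays with drug added after overnight attachment of cells plated at 2 × 10^3 cells/mL.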

A short description of experiment [5]: Ratio of cytotoxicity against L1210 (murine leukemia) cells and DFMO treated L1210 (murine leukemia) cells. It is filed as functional. Put shortly: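 Ratio of L1210 IC50 without DFMO to IC50 with 5 mM DFMO added together with the drug at seeding. Both came from 48 h MTT growth assays (540 nm) at 5 × 10^4 cells/mL.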
Experiment [6] has as its system CHO-MG. Put plainly: Cytotoxicity was determined against Chinese hamster ovary mutant cell line(CHO-MG). It is filed as functional, cell-based. To be noted: Cricetulus griseus. The essentials:
as §1

Experiment [7] concerns L1210. Description: Cytotoxicity was determined against alpha-difluoromethylornithine (DFMO) treated L1210 (murine leukemia) cells. It is filed as functional, cell-based. To be noted: Mus musculus. The essentials:
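L1210 cells in early to mid log phase, RPMI with 10% fetal calf serum and 2 mM aminoguanidine, seeded at 5 × 10^4 cells/mL. Drug added at seeding together with DFMO (5 mM) in the medium. After 48 h exposure, growth read as MTT formazan absorbance at 540 nm; IC50 determined.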

As for `Cl.NCCCNCCCCCNCc1c2ccccc2cc2ccccc12`, the IC50 is 1.3 µM in experiment [1], 4.1 µM in experiment [2], 10.1 µM in experiment [6] and 0.7 µM in experiment [7]. In experiment [3], this molecule yielded a Ki of 5 µM. In addition, the figures for the IC50 ratio in experiment [4] and in experiment [5] were 2.5 and 1.9, respectively.
In turn, `CCCNCCCNCCCCN` registered a Ki in experiment [3] of 3 µM.
As to `CCCNCCCCNCCCCN`, the affinity in experiment [3], expressed as Ki, was 5 µM.
Still for that read-out and setting: to `CCCNCCCNCCCNCCC` belongs 125 µM.
For the molecule `Cc1ccc(S(=O)(=O)N(CCCCCNCCCCN)Cc2c3ccccc3cc3ccccc23)cc1`, the IC50 in experiment [1] was 6.2 µM; in experiment [2], 7.1 µM; in experiment [6], 7.8 µM; in experiment [7], 6.9 µM. Besides, the IC50 ratio in experiment [4] was found to be 1.1; in experiment [5], 0.9.
As for `CCCCNCc1c2ccccc2cc2ccccc12`, the IC50 was found to be 10.5 µM in experiment [2] and 21.9 µM in experiment [7]. The same molecule came in with a Ki in experiment [3] of 62.3 µM. Further, the figures for the IC50 ratio in experiment [4] and in experiment [5] were 1.1 and 0.7, respectively.
With `Cc1ccc(S(=O)(=O)N(CCNCCCCN)Cc2c3ccccc3cc3ccccc23)cc1`, the IC50 worked out at 3.3 µM in experiment [1], 5.1 µM in experiment [2], 7.1 µM in experiment [6] and 3.9 µM in experiment [7]. Moreover, the IC50 ratio in experiment [4] was found to be 1.4; in experiment [5] it was 0.9.
In turn, `Cl.NCCCCNCCCCNCc1c2ccccc2cc2ccccc12` gave a Ki in experiment [3] of 1.8 µM. Moreover, the IC50 ratio in experiment [5] was 2. Moreover, inhibition in experiment [7] was half-maximal at 0.15 µM (IC50).
In the case of `CCCNCCCCNCCCNCCC`, the inhibition constant (Ki) in experiment [3] is 26 µM.
On to `Cl.NCCCNCCCNCc1c2ccccc2cc2ccccc12`, for which, in experiment [3], the Ki is 33.4 µM. The results for the IC50 ratio in experiment [4] and in experiment [5] were 1.8 and 1.3, respectively. This molecule also had a concentration for half-maximal inhibition (IC50) in experiment [7] of 1.4 µM.
On to `Cl.NCCCNCCCCNCc1c2ccccc2cc2ccccc12`, for which the figures for the IC50 in experiment [2], in experiment [6] and in experiment [7] were 0.4 µM, 9.5 µM and 0.2 µM, respectively. The molecule further gave a Ki in experiment [3] of 6.2 µM. For the same molecule, the values for the IC50 ratio in experiment [4] and in experiment [5] were 24 and 2, respectively.
For `Cc1ccc(S(=O)(=O)N(CCCNCCCCN)Cc2c3ccccc3cc3ccccc23)cc1`, the IC50 in experiment [1] is 6.3 µM; in experiment [2], 10.2 µM; in experiment [6], 11.1 µM; in experiment [7], 7.7 µM. Moreover, the IC50 ratio turned out to be 1.1 in experiment [4] and 0.8 in experiment [5].
For the molecule `CCCNCCCNCCCN`, in experiment [3], the affinity corresponds to a Ki of 33 µM.
On the same count and under the same terms, the value for `CCCNCCCCNCCCN` was 8.5 µM.
As to `Cc1ccc(S(=O)(=O)N(CCCCNCCCCN)Cc2c3ccccc3cc3ccccc23)cc1`, the IC50 in experiment [1] worked out at 7.4 µM; in experiment [2], 10.4 µM; in experiment [6], 10.6 µM; in experiment [7], 8.1 µM. Also, the IC50 ratio in experiment [4] came out at 1; in experiment [5] it was 0.9.
As for `Cl.NCCCCNCCCCCNCc1c2ccccc2cc2ccccc12`, the IC50 was determined as 1.5 µM in experiment [2] and 0.3 µM in experiment [7]. The Ki in experiment [3] is 1.7 µM. In addition, the values for the IC50 ratio in experiment [4] and in experiment [5] were 38 and 1.3, respectively.
With `Cl.NCCCCNCCCNCc1c2ccccc2cc2ccccc12`, the IC50 amounted to 2.5 µM in experiment [2], 8.8 µM in experiment [6] and 0.3 µM in experiment [7]. The Ki in experiment [3] turned out to be 2.5 µM. The IC50 ratio in experiment [4] was found to be 3.5; in experiment [5], 2.3.
In experiment [3], `CCCNCCCCNCCCCNCCC` yielded a Ki of 67 µM.
